pIC50: −log10 of the molar value. Calls of active or inactive are those of the source. No cut-off for these calls is given here.
How the values were obtained:
[1] = target: T1, Myeloperoxidase (Homo sapiens, UniProt P05164); assay: Inhibition of human PMN leukocytes MPO peroxidation activity using H2O2 as substrate preincubated for 10 mins followed by H2O2 addition and measured for 15 mins by amplex red reagent based assay
T1 sequence (P05164 whole entry): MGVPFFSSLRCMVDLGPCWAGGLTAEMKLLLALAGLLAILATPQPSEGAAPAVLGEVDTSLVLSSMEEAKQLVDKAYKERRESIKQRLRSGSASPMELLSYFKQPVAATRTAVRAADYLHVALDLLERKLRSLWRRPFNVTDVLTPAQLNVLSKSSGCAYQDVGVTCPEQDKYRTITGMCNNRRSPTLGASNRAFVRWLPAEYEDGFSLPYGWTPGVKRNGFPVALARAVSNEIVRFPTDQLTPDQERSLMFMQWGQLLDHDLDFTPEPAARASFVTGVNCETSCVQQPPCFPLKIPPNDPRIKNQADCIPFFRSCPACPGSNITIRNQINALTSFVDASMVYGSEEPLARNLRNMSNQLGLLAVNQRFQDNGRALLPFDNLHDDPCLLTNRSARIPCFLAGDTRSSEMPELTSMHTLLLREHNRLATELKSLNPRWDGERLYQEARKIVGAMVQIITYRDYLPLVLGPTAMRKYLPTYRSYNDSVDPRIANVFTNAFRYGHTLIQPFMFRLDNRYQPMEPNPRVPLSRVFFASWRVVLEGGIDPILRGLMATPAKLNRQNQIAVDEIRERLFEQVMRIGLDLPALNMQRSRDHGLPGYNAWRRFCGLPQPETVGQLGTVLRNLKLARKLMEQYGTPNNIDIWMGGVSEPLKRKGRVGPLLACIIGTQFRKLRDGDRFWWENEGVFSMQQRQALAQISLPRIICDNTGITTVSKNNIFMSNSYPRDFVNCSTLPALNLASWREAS

[2] = test system: Mus musculus; assay: (§1) In vivo inhibition of PMA-stimulated MPO in human MPO transgenic mouse model of acute inflammation assessed as reduction in hypochlorous acid production in blood at 30 mg/kg, po administered 20 mins prior to PMA stimulation and measured after 2 mins by luminol chemiluminescence assay relative to control; type: functional
Method in brief: (§2)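 Mice were dosed with test compound, then given PMA 20 minutes later to stimulate MPO through neutrophil degranulation. After 2 minutes, blood samples were treated with luminol. Chemiluminescence was read as MPO-dependent hypochlorous acid production.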

[3] = Cmax in mouse at 3 mg/kg, po; type: ADME, organism-based; design: dose 3 mg/kg, route oral; conditions: in vivo
[4] = test system: Mus musculus; assay: as §1, with “10” for “30”; type: functional; method in brief: as §2
[5] = AUC in mouse at 3 mg/kg, po after 8 hrs; type: ADME, organism-based; design: dose 3 mg/kg, time < 8 hr, route oral; conditions: in vivo
[6] = test system: Mus musculus; assay: In vivo inhibition of PMA-stimulated MPO in human MPO transgenic mouse model of acute inflammation assessed as reduction in hypochlorous acid production in blood administered orally 20 mins prior to PMA stimulation and measured after 2 mins by luminol chemiluminescence assay; type: functional, organism-based; method in brief: as §2
[7] = Protein binding in human plasma; type: ADME, cell-free; conditions: read-out: PPB (converted)
[8] = target: T2, Eosinophil peroxidase (Homo sapiens, UniProt P11678); assay: Inhibition of human EPX bromination activity assessed as reduction in H2O2 catalyzed 3-bromo tyrosine formation from tyrosine and potassium bromide preincubated for 10 mins followed by tyrosine/potassium bromide/H2O2 addition measured after 15 mins by RP-UPLC analysis
T2 sequence (P11678 whole entry): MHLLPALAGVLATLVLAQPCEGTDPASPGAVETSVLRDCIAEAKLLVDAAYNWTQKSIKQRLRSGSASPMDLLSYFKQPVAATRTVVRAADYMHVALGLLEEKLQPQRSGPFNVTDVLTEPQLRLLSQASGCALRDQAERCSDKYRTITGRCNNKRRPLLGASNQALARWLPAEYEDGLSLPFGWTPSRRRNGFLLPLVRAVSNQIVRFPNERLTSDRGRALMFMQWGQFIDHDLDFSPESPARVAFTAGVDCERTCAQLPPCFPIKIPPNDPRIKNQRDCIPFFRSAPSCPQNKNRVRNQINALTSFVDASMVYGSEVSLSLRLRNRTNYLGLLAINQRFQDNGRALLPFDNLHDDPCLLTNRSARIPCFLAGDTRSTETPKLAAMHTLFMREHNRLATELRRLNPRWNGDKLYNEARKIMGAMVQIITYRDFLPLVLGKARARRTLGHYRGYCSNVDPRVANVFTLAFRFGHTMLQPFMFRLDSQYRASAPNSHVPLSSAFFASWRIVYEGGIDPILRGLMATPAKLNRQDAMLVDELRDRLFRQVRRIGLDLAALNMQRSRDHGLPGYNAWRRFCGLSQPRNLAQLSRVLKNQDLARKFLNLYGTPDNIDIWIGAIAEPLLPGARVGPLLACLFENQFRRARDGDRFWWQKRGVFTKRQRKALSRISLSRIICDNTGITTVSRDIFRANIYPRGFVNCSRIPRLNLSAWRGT

[9] = target: T1, Myeloperoxidase; assay: Inhibition of human PMN leukocytes MPO chlorination activity using H2O2 as substrate preincubated for 10 mins followed by H2O2 addition and measured for 15 mins in presence of NaCl by aminophenyl fluorescein based assay
[10] = Protein binding in mouse plasma; type: ADME, cell-free; conditions: read-out: PPB (converted)
[11] = test system: Mus musculus; assay: In vivo inhibition of […] in mouse model of acute inflammation at 10 to 30 mg/kg, po; type: functional, organism-based
[12] = Plasma concentration in human MPO transgenic mouse model of PMA-induced acute inflammation at 10 mg/kg, po; type: ADME, organism-based; conditions: in vivo
[13] = target: T3, Thyroid peroxidase (Homo sapiens, UniProt P07202); assay: Inhibition of human TPO assessed as reduction in H2O2 catalyzed 3,5-iodo tyrosine formation from 3-iodotyrosine and potassium iodide preincubated for 10 mins followed by tyrosine/potassium bromide/H2O2 addition measured after 15 mins
T3 sequence (P07202 whole entry): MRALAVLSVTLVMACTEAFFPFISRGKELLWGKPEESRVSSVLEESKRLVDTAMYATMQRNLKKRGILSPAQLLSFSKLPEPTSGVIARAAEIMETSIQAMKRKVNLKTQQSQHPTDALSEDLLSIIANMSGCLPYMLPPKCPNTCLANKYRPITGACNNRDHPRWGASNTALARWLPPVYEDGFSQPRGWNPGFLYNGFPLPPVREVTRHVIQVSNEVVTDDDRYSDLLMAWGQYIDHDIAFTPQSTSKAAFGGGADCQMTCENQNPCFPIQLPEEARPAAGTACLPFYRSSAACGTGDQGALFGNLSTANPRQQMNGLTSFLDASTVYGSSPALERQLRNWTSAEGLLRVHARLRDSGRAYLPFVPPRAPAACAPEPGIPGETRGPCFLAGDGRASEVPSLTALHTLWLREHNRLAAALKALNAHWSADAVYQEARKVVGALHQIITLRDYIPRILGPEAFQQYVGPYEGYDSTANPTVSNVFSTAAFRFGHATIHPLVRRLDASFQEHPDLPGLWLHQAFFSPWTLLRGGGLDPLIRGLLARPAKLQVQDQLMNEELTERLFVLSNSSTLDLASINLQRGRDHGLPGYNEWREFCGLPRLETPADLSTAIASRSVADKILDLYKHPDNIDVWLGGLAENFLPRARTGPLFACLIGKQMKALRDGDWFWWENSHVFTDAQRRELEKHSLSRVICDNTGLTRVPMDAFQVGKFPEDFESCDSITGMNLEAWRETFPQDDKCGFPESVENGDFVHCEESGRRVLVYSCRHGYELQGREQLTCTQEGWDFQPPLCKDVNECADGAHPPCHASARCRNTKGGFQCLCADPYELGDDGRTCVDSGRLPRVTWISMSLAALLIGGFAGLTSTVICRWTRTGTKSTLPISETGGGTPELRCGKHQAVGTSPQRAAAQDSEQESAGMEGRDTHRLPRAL

[14] = target: Lactoperoxidase (Homo sapiens, UniProt P22079); assay: Inhibition of human LPO assessed as reduction in H2O2 catalyzed 3,5-iodo tyrosine formation from 3-iodotyrosine and potassium iodide preincubated for 10 mins followed by tyrosine/potassium bromide/H2O2 addition measured after 15 mins
Lactoperoxidase, sequence (P22079 whole entry): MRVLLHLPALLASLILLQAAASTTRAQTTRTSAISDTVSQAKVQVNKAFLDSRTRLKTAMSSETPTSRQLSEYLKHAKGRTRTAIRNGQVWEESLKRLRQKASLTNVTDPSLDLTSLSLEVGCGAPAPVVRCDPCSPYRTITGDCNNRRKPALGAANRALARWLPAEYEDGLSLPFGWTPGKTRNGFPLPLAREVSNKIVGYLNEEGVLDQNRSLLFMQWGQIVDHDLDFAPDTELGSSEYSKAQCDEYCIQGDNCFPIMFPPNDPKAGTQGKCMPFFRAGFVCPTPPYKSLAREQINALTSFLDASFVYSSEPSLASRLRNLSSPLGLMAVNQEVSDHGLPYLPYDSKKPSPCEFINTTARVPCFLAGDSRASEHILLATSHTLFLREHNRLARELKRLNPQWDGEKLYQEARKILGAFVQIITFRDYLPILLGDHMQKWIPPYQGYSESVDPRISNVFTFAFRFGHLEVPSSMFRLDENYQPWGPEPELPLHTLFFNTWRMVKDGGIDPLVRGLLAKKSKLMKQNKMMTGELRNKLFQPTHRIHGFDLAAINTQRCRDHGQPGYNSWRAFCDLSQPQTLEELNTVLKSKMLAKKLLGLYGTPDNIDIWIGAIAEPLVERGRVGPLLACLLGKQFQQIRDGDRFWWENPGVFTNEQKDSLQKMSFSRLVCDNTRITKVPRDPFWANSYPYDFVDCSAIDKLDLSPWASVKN

[15] = Plasma concentration in human MPO transgenic mouse model of PMA-induced acute inflammation at 30 mg/kg, po; type: ADME, organism-based; conditions: in vivo
[16] = target: Cytochrome P450 3A4 (Homo sapiens, UniProt P08684); assay: Inhibition of CYP3A4 (unknown origin); type: ADME
Cytochrome P450 3A4, sequence (P08684 whole entry, the tested form may be a part): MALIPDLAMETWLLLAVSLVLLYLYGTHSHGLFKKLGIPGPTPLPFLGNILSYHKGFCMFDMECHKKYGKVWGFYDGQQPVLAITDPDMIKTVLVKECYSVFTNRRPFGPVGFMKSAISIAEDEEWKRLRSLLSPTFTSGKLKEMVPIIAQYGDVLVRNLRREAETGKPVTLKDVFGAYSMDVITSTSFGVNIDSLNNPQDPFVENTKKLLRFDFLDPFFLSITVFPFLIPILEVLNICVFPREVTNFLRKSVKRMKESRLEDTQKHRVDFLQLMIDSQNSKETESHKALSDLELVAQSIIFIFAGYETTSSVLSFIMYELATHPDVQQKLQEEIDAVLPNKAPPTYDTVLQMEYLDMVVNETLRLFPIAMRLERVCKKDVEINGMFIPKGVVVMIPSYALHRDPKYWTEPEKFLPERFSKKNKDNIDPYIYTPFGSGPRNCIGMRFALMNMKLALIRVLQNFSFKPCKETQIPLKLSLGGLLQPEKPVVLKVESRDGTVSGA

[17] = target: T4, Methylated-DNA--protein-cysteine methyltransferase (Homo sapiens, UniProt P16455); assay: Inhibition of recombinant human N-terminal His-tagged MGMT (1 to 207 residues) expressed in Escherichia coli using O-6-benzylguanine as substrate after 30 mins by LC-MS analysis; conditions: 0.5 h
T4 sequence (P16455 whole entry): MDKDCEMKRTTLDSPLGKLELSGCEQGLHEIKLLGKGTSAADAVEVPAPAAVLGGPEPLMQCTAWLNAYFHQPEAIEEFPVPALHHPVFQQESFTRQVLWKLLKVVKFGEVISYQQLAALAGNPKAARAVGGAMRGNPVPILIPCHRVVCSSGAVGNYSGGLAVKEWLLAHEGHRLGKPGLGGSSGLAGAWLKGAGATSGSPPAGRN

[18] = Half life in pH 1 solution; type: physicochemical

Nc1cc(OCc2ncc(-c3ccccc3)o2)c2nn[nH]c2n1
pIC50 [1]: 6.54

Nc1cc(OCc2ccccc2Cl)c2nn[nH]c2n1
pIC50 [1]: 7.59

Nc1cc(SCc2ccccc2F)c2nn[nH]c2n1
inhibition in vivo at 30 mg/kg [2]: 74% | Cmax [3]: 17 µM | inhibition in vivo at 10 mg/kg [4]: 50% | AUC at 8 h [5]: 18 µM·h | inhibition [6]: Dose-dependent effect | fraction unbound [7]: 0.02 | pIC50 [8]: 7.66 | pIC50 [9]: 8.17 | fraction unbound [10]: 0.192 | inhibition [11]: Active | concentration [12]: 21 µM | pIC50 [1]: 8.06 | pIC50 [13]: 5.40 | pIC50 [14]: < 5.10 | concentration [15]: 70 µM

Nc1cc(OCc2nn(-c3ccccc3)nc2CO)c2nn[nH]c2n1
pIC50 [1]: 6.60

Nc1cc(OCc2cc(-c3cccc(F)c3)ccc2Cl)c2nn[nH]c2n1
pIC50 [16]: 7.22 | pIC50 [1]: 7.62

Nc1cc(SCc2c(Cl)cccc2Cl)c2nn[nH]c2n1
pIC50 [1]: 8.34

Cc1nn(-c2ccccc2)nc1COc1cc(N)nc2[nH]nnc12
pIC50 [16]: 6.43 | pIC50 [1]: 7.57

Cn1cc(-c2cccc(COc3cc(N)nc4[nH]nnc34)c2)cn1
pIC50 [1]: 7.11

Nc1cc(OCc2nn(-c3ccccc3)nc2C(F)F)c2nn[nH]c2n1
pIC50 [1]: 7.92

Nc1cc(OCc2ccccc2-n2cccn2)c2nn[nH]c2n1
pIC50 [1]: 7.59

Nc1cc(OCc2c(Cl)cccc2Cl)c2nn[nH]c2n1
pIC50 [1]: 8.17

Nc1nc(OCc2ccccc2)c2[nH]nnc2n1
Cmax [3]: 31 µM | inhibition (INH) [17]: Active | AUC at 8 h [5]: 22 µM·h | fraction unbound [7]: 0.006 | pIC50 [8]: 7.77 | pIC50 [9]: 6.72 to 6.96 | fraction unbound [10]: 0.127 | pIC50 [13]: 4.38 | pIC50 [14]: < 4.00 | half-life [18]: 2.8 h

Cn1ccc(-c2cccc(COc3cc(N)nc4[nH]nnc34)c2)n1
pIC50 [1]: 7.68

CS(=O)(=O)c1ccccc1COc1cc(N)nc2[nH]nnc12
pIC50 [1]: 6.14

Nc1cc(OCc2cn(-c3ccccc3)nn2)c2nn[nH]c2n1
pIC50 [1]: 6.40

Nc1cc(OCc2ccccc2F)c2nn[nH]c2n1
pIC50 [1]: 7.52

Nc1cc(OCc2cccc(-c3cccc(F)c3)c2)c2nn[nH]c2n1
pIC50 [1]: 7.68

Cc1c(COc2cc(N)nc3[nH]nnc23)cccc1-c1cccc(F)c1
pIC50 [1]: 7.64

Nc1cc(OCc2ccc(Cl)cc2)c2nn[nH]c2n1
pIC50 [1]: 7.59

Nc1cc(OCc2cccc(Cl)c2)c2nn[nH]c2n1
pIC50 [1]: 7.68

Cc1c(COc2cc(N)nc3[nH]nnc23)cccc1-c1ccn(C)n1
pIC50 [16]: 5.82 | pIC50 [1]: 7.59

Nc1cc(SCc2nn(-c3ccccc3)nc2C(F)F)c2nn[nH]c2n1
pIC50 [1]: 8.07

Nc1cc(OCc2ccccc2)c2nn[nH]c2n1
inhibition (INH) [17]: Active | AUC at 8 h [5]: 11 µM·h | pIC50 [9]: 7.30 | pIC50 [1]: 7.44 | half-life [18]: > 100 h

Nc1cc(OCc2cccc(-c3ccccc3F)c2)c2nn[nH]c2n1
pIC50 [1]: 6.80

— ChEMBL document CHEMBL4325921, “Potent Triazolopyridine Myeloperoxidase Inhibitors” (ACS Med Chem Lett, 2018)
